Measured values taken from ChEMBL document CHEMBL3872233, “Topical Treatment of Leishmania tropica Infection Using (-)-α-Bisabolol Ointment in a Hamster Model: Effectiveness and Safety Assessment” (J Nat Prod, 2016).
Activity calls are given as the source filed them. The calls are words filed in the database; no cut-off is given here.

How the values were obtained:
Leishmania tropica [1] = test: (§1) Antileishmanial activity against Leishmania tropica MHOM/MA/1988/LEM1314 promastigotes infected in Syrian hamster assessed as reduction in lesion thickness at 200 mg administered once daily through oral gavage for 3 weeks starting at week 7 post infection measured 1 week post last dose relative to control; format: functional; set-up: scale not given: the % may be the effect or the level left
How it was run: (§2)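 L. tropica stationary-phase promastigotes (3 × 10^7 in 50 μL PBS) injected into the left hind footpad. Treatment began at week 7 (+75% footpad thickness) and ran daily for 21 days, n = 10/group. Routes were 50 mg ointment on the lesion (cetyl alcohol/lanolin/petrolatum base), gavage in olive oil, or intralesional meglumine antimoniate 2 mg SbV/kg. Lesion thickness was measured weekly against base-only ointment; sacrifice was 1 week after the last dose.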

Leishmania tropica [2] = test: as §1, with “5 %” for “200 mg”, “tropically on footpad” for “through oral gavage”; format: functional; set-up: scale not given: the % may be the effect or the level left; how it was run: as §2
Syrian golden hamster [3] = test: Toxicity in Syrian hamster assessed as diarrhea at 500 mg/kg, po or 5 % administered tropically on footpad for 28 days; format: organism-based, Mesocricetus auratus; conditions: in vivo, 672 h
Syrian golden hamster [4] = test: Toxicity in Syrian hamster assessed as footpad edema at 500 mg/kg, po or 5 % administered tropically on footpad for 28 days; format: organism-based, Mesocricetus auratus; conditions: in vivo, 672 h
Syrian golden hamster [5] = test: Toxicity in Syrian hamster assessed as mean serum AST levels at 500 mg/kg administered through oral gavage for 28 days (reference value: 83.4 +/- 4.2 U/L); format: organism-based, Mesocricetus auratus; conditions: in vivo, 672 h
Syrian golden hamster [6] = test: Toxicity in Syrian hamster infected with Leishmania tropica MHOM/MA/1988/LEM1314 promastigotes assessed as mean serum AST levels at 2.5 % administered tropically on footpad for 3 weeks starting at week 7 post infection measured 1 week post last dose (reference value: 77.1 +/- 0.9 U/L); format: organism-based, Mesocricetus auratus; conditions: in vivo, topical_or_ocular, 168 h
Syrian golden hamster [7] = test: Toxicity in Syrian hamster infected with Leishmania tropica MHOM/MA/1988/LEM1314 promastigotes assessed as mean serum AST levels at 5 % administered tropically on footpad for 3 weeks starting at week 7 post infection measured 1 week post last dose (reference value: 77.1 +/- 0.9 U/L); format: organism-based, Mesocricetus auratus; conditions: in vivo, topical_or_ocular, 168 h
Syrian golden hamster [8] = test: Toxicity in Syrian hamster assessed as mean serum ALT levels at 5 % administered tropically on footpad for 28 days (reference value: 82.2 +/- 4.8 U/L); format: organism-based, Mesocricetus auratus; conditions: in vivo, topical_or_ocular, 672 h
Syrian golden hamster [9] = test: Toxicity in Syrian hamster infected with Leishmania tropica MHOM/MA/1988/LEM1314 promastigotes assessed as mean serum ALT levels at 200 mg/kg administered through oral gavage for 3 weeks starting at week 7 post infection measured 1 week post last dose (reference value: 81.6 +/- 4.9 U/L); format: organism-based, Mesocricetus auratus; conditions: in vivo, 168 h
Syrian golden hamster [10] = test: Toxicity in Syrian hamster assessed as mean serum creatinine levels at 500 mg/kg administered through oral gavage for 28 days (reference value: 0.21 +/- 0.2 mg/dl); format: organism-based, Mesocricetus auratus; conditions: in vivo, 672 h
Syrian golden hamster [11] = test: Toxicity in Syrian hamster infected with Leishmania tropica MHOM/MA/1988/LEM1314 promastigotes assessed as mean serum creatinine levels at 200 mg/kg administered through oral gavage for 3 weeks starting at week 7 post infection measured 1 week post last dose (reference value: 0.19 mg/dl); format: organism-based, Mesocricetus auratus; conditions: in vivo, 168 h
Syrian golden hamster [12] = test: Toxicity in Syrian hamster infected with Leishmania tropica MHOM/MA/1988/LEM1314 promastigotes assessed as mean serum ALP levels at 200 mg/kg administered through oral gavage for 3 weeks starting at week 7 post infection measured 1 week post last dose (reference value: 14.4 +/- 0.9 U/L); format: organism-based, Mesocricetus auratus; conditions: in vivo, 168 h
Syrian golden hamster [13] = test: Toxicity in Syrian hamster infected with Leishmania tropica MHOM/MA/1988/LEM1314 promastigotes assessed as mean serum ALP levels at 1 % administered tropically on footpad for 3 weeks starting at week 7 post infection measured 1 week post last dose (reference value: 14.4 +/- 0.9 U/L); format: organism-based, Mesocricetus auratus; conditions: in vivo, topical_or_ocular, 168 h
How it was run: (§3)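 Infected hamsters were treated daily for 21 days from week 7 post-infection (ointment 1–5%, 200 mg/kg gavage, or intralesional meglumine antimoniate 2 mg SbV/kg). Clinical signs and body weight were monitored during treatment and a 7-day follow-up. After sacrifice, liver and spleen were weighed and serum ALP, ALT, creatinine, urea and AST were measured with kits, compared with untreated infected animals.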

Syrian golden hamster [14] = test: Toxicity in Syrian hamster assessed as urea levels at 500 mg/kg administered through oral gavage for 28 days (reference value: 33.2 +/- 2.8 mg/dl); format: organism-based, Mesocricetus auratus; conditions: in vivo, 672 h
Syrian golden hamster [15] = test: Toxicity in Syrian hamster infected with Leishmania tropica MHOM/MA/1988/LEM1314 promastigotes assessed as urea levels at 2.5 % administered tropically on footpad for 3 weeks starting at week 7 post infection measured 1 week post last dose (reference value: 32.5 +/- 0.8 mg/dl); format: organism-based, Mesocricetus auratus; conditions: in vivo, topical_or_ocular, 168 h
Syrian golden hamster [16] = test: Toxicity in Syrian hamster infected with Leishmania tropica MHOM/MA/1988/LEM1314 promastigotes assessed as spleen weight at 2.5 % administered tropically on footpad for 3 weeks starting at week 7 post infection measured 1 week post last dose (reference value: 178.8 +/- 1.2 mg); format: organism-based, Mesocricetus auratus; conditions: in vivo, topical_or_ocular, 168 h
Syrian golden hamster [17] = test: Toxicity in Syrian hamster infected with Leishmania tropica MHOM/MA/1988/LEM1314 promastigotes assessed as spleen weight at 5 % administered tropically on footpad for 3 weeks starting at week 7 post infection measured 1 week post last dose (reference value: 178.8 +/- 1.2 mg); format: organism-based, Mesocricetus auratus; conditions: in vivo, topical_or_ocular, 168 h
Syrian golden hamster [18] = test: Toxicity in Syrian hamster assessed as liver weight at 5 % administered tropically on footpad for 28 days (reference value: 4.1 +/- 0.7 g); format: organism-based, Mesocricetus auratus; conditions: in vivo, topical_or_ocular, 672 h
Syrian golden hamster [19] = test: Toxicity in Syrian hamster infected with Leishmania tropica MHOM/MA/1988/LEM1314 promastigotes assessed as liver weight at 2.5 % administered tropically on footpad for 3 weeks starting at week 7 post infection measured 1 week post last dose (reference value: 3.3 +/- 0.2 g); format: organism-based, Mesocricetus auratus; conditions: in vivo, topical_or_ocular, 168 h; how it was run: as §3
Syrian golden hamster [20] = test: Toxicity in Syrian hamster assessed as change in body weight at 500 mg/kg, po or 5 % administered tropically on footpad for 28 days; format: organism-based, Mesocricetus auratus; conditions: in vivo, 672 h
Leishmania tropica [21] = test: as §1, with “parasite load in liver” for “lesion thickness”, “5 %” for “200 mg”, “tropically on footpad” for “through oral gavage”, “dose by qPCR analysis” for “dose”; format: functional, tissue-based
How it was run: (§4)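 Hamsters were infected in the footpad and treated daily for 21 days from week 7 post-infection, n = 10/group, and sacrificed 1 week after the last dose. Footpad skin, liver and spleen DNA was assayed by L. tropica-specific TaqMan qPCR (chromosome 29 target), in triplicate with 50 ng DNA per 25 μL reaction. Load was interpolated from Ct on a calibration curve of promastigote DNA, relative to base-ointment controls.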

Leishmania tropica [22] = test: (§5) Antileishmanial activity against Leishmania tropica MHOM/MA/1988/LEM1314 promastigotes infected in Syrian hamster assessed as reduction in parasite load in liver at 2 mg/kg administered intralesionally once daily on footpad for 3 weeks starting at week 7 post infection measured 1 week post last dose by qPCR analysis relative to control; format: functional, organism-based; how it was run: as §4
Leishmania tropica [23] = test: as §5, with “spleen” for “liver”, “2.5 %” for “2 mg/kg”, “administered” for “administered intralesionally”, “daily tropically” for “daily”; format: functional; how it was run: as §4
Leishmania tropica [24] = test: as §5, with “spleen” for “liver”, “5 %” for “2 mg/kg”, “administered” for “administered intralesionally”, “daily tropically” for “daily”; format: functional; how it was run: as §4
Leishmania tropica [25] = test: as §5, with “spleen” for “liver”; format: functional, organism-based; how it was run: as §4

SMILES: CC(C)=CCC[C@](C)(O)[C@@H]1CC=C(C)CC1 [LEVOMENOL]
- Activity (Leishmania tropica [1]): 62.5%
- Activity (Leishmania tropica [2]): 55.2%
- Activity (Syrian golden hamster [3]): Non-Toxic
- Activity (Syrian golden hamster [4]): Non-Toxic
- Activity (Syrian golden hamster [5]): 82.2 U/L
- Activity (Syrian golden hamster [6]): 87 U/L
- Activity (Syrian golden hamster [7]): 73 U/L
- Activity (Syrian golden hamster [8]): 82.5 U/L
- Activity (Syrian golden hamster [9]): 81.6 U/L
- Activity (Syrian golden hamster [10]): 0.19 mg/dL
- Activity (Syrian golden hamster [11]): 0.2 mg/dL
- Activity (Syrian golden hamster [12]): 12.9 U/L
- Activity (Syrian golden hamster [13]): 13 U/L
- Activity (Syrian golden hamster [14]): 33.7 mg/dL
- Activity (Syrian golden hamster [15]): 33.6 mg/dL
- Activity (Syrian golden hamster [16]): 178.4 mg
- Activity (Syrian golden hamster [17]): 193.1 mg
- Activity (Syrian golden hamster [18]): 3.4 g
- Activity (Syrian golden hamster [19]): 3.3 g
- Activity (Syrian golden hamster [20]): Non-Toxic
- Activity (Leishmania tropica [21]): Active
- Activity (Leishmania tropica [22]): Active
- Activity (Leishmania tropica [23]): Active
- Activity (Leishmania tropica [24]): Active
- Activity (Leishmania tropica [25]): Active
